These results are taken from ChEMBL document CHEMBL4715904, “Discovery of an Anion-Dependent Farnesyltransferase Inhibitor from a Phenotypic Screen” (ACS Med Chem Lett, 2021).

The target in assay [1] is T1, Protein farnesyltransferase/geranylgeranyltransferase type-1 subunit alpha (Homo sapiens, UniProt P49354). The experiment in a line: Displacement of (4-((1-neopentyl-1H-benzo[d]imidazol-2-yl)methyl)piperazin-1-yl)(1,3,5-trimethyl-1H-pyrazol-4-yl)methanone from FNTA in vorinostat-stimulated human Jurkat 2C4 cells infected with latent HIV-1 by pull-down experiment based competitive binding assay. An outline of the steps:
(§1)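 Affinity matrix made by immobilizing the aminoethyl-linked probe on Sepharose beads at 5.8, 3 and 1.4 mM; beads exposed to lysates of Jurkat 2C4 cells pretreated with vorinostat (250 nM); bound proteins pulled down, with free compound competing for binding.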

Assay [2] can be described thus: Inhibition of recombinant rat FTase expressed in Escherichia coli using 3H-FPP and biotinylated-DESGPGCMSCKCVLS peptide as substrates incubated for 30 mins in presence of 5 mM pyrophosphate by scintillation proximity assay. The procedure, abridged: (§2)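 Cell-free FTase inhibition assay, standard protocol; anion-dependent variants repeated with added anion (dimethylallyl diphosphate at increasing concentrations, or other anions) beyond the standard-protocol level.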

The nature of assay [3]: Inhibition of recombinant rat FTase expressed in Escherichia coli using 3H-FPP and biotinylated-DESGPGCMSCKCVLS peptide as substrates incubated for 30 mins in presence of 5 mM phosphate by scintillation proximity assay. An outline of the steps: as §2
For orientation: In a scintillation proximity assay essentially only radioactivity close to the scintillant gives light.

A short description of assay [4]: Inhibition of rat recombinant FTase expressed in Escherichia coli using 3H-FPP and biotinylated-DESGPGCMSCKCVLS peptide as substrates incubated for 30 mins in presence of 5 mM thiosulfate by scintillation proximity assay. The procedure, abridged: as §2
The nature of assay [5]: Inhibition of recombinant rat FTase expressed in Escherichia coli using 3H-FPP and biotinylated-DESGPGCMSCKCVLS peptide as substrates incubated for 30 mins in presence of 5 mM ATP by scintillation proximity assay. The procedure, abridged:
as §2

Assay [6] is filed under the species Homo sapiens. The experiment in a line: Binding affinity to recombinant FTase (unknown origin) assessed as change in melting temperature at 20 uM by TdF assay.
The subject of assay [7] is Human immunodeficiency virus 1. Kind of assay: Reactivation of latent HIV-1 infected in human Jurkat 2C4 cells assessed as increase in HIV-1 transcription incubated for 24 hrs by Steady-Glo luciferase reporter gene assay. Particulars: for EC50: Human immunodeficiency virus 1, 2C4, 24 h. The class given is functional, organism-based. The procedure, abridged:
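Jurkat 2C4 latent HIV reporter line (minimal provirus, Tat H12L, LTR-driven luciferase); latency reversal measured as increase in luciferase luminescence in cell lysates.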
(In general: Reporter assays use an easily measured gene product as a stand-in for the process of interest.)

The subject of assay [8] is Human immunodeficiency virus 1. The experiment in a line: Potentiation of vorinostat-induced reactivation of latent HIV-1 infected in human Jurkat 2C4 cells assessed as increase in HIV-1 transcription incubated for 24 hrs in presence of vorinostat by Steady-Glo luciferase reporter gene assay. The class given is functional, organism-based. As to conditions: Human immunodeficiency virus 1, 2C4, 24 h.

Assay [9] concerns the target T2, Mitochondrial inner membrane m-AAA protease component AFG3L2 (Homo sapiens, UniProt Q9Y4W6). The experiment in a line: Displacement of (4-((1-neopentyl-1H-benzo[d]imidazol-2-yl)methyl)piperazin-1-yl)(1,3,5-trimethyl-1H-pyrazol-4-yl)methanone from AFG3L2 in vorinostat-stimulated human Jurkat 2C4 cells infected with latent HIV-1 by pull-down experiment based competitive binding assay. The class given is tissue-based. An outline of the steps: as §1

Assay [10] has as its target T3, NmrA-like family domain-containing protein 1 (Homo sapiens, UniProt Q9HBL8). Kind of assay: Displacement of (4-((1-neopentyl-1H-benzo[d]imidazol-2-yl)methyl)piperazin-1-yl)(1,3,5-trimethyl-1H-pyrazol-4-yl)methanone from NMRAL1 in vorinostat-stimulated human Jurkat 2C4 cells infected with latent HIV-1 by pull-down experiment based competitive binding assay. It counts as tissue-based. The procedure, abridged:
as §1

Assay [11] concerns the target T4, Protein farnesyltransferase subunit beta (Homo sapiens, UniProt P49356). Kind of assay: Displacement of (4-((1-neopentyl-1H-benzo[d]imidazol-2-yl)methyl)piperazin-1-yl)(1,3,5-trimethyl-1H-pyrazol-4-yl)methanone from FNTB in vorinostat-stimulated human Jurkat 2C4 cells infected with latent HIV-1 by pull-down experiment based competitive binding assay. The class given is tissue-based. An outline of the steps: as §1

Assay [12] is described as follows: Inhibition of recombinant rat FTase expressed in Escherichia coli using 3H-FPP and biotinylated-DESGPGCMSCKCVLS peptide as substrates incubated for 30 mins in presence of 5 mM DMA-PP by scintillation proximity assay. An outline of the steps:
as §2

Assay [13] in a line: Inhibition of recombinant rat FTase expressed in Escherichia coli using 3H-FPP and biotinylated-DESGPGCMSCKCVLS peptide as substrates incubated for 30 mins in presence of 2 mM DMA-PP by scintillation proximity assay. An outline of the steps: as §2
The nature of assay [14]: Inhibition of recombinant rat FTase expressed in Escherichia coli using 3H-FPP and biotinylated-DESGPGCMSCKCVLS peptide as substrates incubated for 30 mins in presence of 1 mM DMA-PP by scintillation proximity assay. An outline of the steps:
as §2

The nature of assay [15]: Inhibition of recombinant rat FTase expressed in Escherichia coli using 3H-FPP and biotinylated-DESGPGCMSCKCVLS peptide as substrates incubated for 30 mins by scintillation proximity assay. An outline of the steps: as §2
Assay [16] concerns Human immunodeficiency virus 1. Kind of assay: Potentiation of vorinostat-induced reactivation of latent HIV-1 infected in human Jurkat 2C4 cells assessed as increase in HIV-1 transcription incubated for 24 hrs in presence of vorinostat by Steady-Glo luciferase reporter gene assay relative to control. The class given is functional.
Assay [17] is filed under the species Homo sapiens. The experiment in a line: Binding affinity to recombinant FTase (unknown origin) assessed as melting temperature at 20 uM by TdF assay (reference value: 46.2 +/- 0.2 degreeC).
Assay [18] has as its target T2, Mitochondrial inner membrane m-AAA protease component AFG3L2. Kind of assay: Displacement of (1-(2-aminoethyl)-3,5-dimethyl-1H-pyrazol-4-yl)(4-((1-neopentyl-1H-benzo[d]imidazol-2-yl)methyl)piperazin-1-yl)methanone from AFG3L2 in vorinostat-stimulated human Jurkat 2C4 cells infected with latent HIV-1 by pull-down experiment based competitive binding assay. The class given is tissue-based. The procedure, abridged: as §1

Assay [19] deals with T3, NmrA-like family domain-containing protein 1. Kind of assay: Displacement of (1-(2-aminoethyl)-3,5-dimethyl-1H-pyrazol-4-yl)(4-((1-neopentyl-1H-benzo[d]imidazol-2-yl)methyl)piperazin-1-yl)methanone from NMRAL1 in vorinostat-stimulated human Jurkat 2C4 cells infected with latent HIV-1 by pull-down experiment based competitive binding assay. The class given is tissue-based. The procedure, abridged:
as §1

The target in assay [20] is T4, Protein farnesyltransferase subunit beta. Kind of assay: Displacement of (1-(2-aminoethyl)-3,5-dimethyl-1H-pyrazol-4-yl)(4-((1-neopentyl-1H-benzo[d]imidazol-2-yl)methyl)piperazin-1-yl)methanone from FNTB in vorinostat-stimulated human Jurkat 2C4 cells infected with latent HIV-1 by pull-down experiment based competitive binding assay.
Assay [21] deals with T1, Protein farnesyltransferase/geranylgeranyltransferase type-1 subunit alpha. The experiment in a line: Displacement of (1-(2-aminoethyl)-3,5-dimethyl-1H-pyrazol-4-yl)(4-((1-neopentyl-1H-benzo[d]imidazol-2-yl)methyl)piperazin-1-yl)methanone from FNTA in vorinostat-stimulated human Jurkat 2C4 cells infected with latent HIV-1 by pull-down experiment based competitive binding assay.

Activity calls are given as the source filed them. The calls are words filed in the database; no cut-off is given here.

T3 sequence (Q9HBL8 whole entry, the tested form may be a part): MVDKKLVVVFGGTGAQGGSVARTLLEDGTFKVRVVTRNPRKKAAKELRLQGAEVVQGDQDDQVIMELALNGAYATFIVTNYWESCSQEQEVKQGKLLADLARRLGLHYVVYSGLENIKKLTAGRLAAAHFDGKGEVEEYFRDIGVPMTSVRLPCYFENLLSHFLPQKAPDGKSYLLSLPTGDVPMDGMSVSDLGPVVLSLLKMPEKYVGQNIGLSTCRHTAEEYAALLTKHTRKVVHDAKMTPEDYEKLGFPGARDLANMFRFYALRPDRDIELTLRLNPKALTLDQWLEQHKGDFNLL
T2 sequence (Q9Y4W6 whole entry): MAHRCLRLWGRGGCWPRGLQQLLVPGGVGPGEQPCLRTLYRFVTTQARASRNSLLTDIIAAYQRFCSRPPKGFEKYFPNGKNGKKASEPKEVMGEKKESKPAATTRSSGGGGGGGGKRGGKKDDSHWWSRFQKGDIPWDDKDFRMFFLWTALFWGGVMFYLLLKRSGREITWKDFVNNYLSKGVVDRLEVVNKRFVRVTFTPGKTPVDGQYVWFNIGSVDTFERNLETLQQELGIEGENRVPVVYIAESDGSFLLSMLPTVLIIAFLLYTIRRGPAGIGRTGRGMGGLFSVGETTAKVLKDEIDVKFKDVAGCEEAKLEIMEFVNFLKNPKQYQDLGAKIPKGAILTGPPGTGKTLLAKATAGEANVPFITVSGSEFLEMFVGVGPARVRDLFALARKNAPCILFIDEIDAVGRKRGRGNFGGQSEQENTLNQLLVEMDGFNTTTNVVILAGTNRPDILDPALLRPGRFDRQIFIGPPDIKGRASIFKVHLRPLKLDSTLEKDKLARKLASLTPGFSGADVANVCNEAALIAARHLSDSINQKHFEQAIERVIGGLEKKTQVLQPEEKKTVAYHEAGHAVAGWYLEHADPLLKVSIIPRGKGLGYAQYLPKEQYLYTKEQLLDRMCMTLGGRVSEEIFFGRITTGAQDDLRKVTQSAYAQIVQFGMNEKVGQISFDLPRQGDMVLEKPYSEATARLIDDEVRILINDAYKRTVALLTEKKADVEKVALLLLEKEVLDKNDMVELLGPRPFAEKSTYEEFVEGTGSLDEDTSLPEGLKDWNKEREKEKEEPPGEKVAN
T4 sequence (P49356 whole entry): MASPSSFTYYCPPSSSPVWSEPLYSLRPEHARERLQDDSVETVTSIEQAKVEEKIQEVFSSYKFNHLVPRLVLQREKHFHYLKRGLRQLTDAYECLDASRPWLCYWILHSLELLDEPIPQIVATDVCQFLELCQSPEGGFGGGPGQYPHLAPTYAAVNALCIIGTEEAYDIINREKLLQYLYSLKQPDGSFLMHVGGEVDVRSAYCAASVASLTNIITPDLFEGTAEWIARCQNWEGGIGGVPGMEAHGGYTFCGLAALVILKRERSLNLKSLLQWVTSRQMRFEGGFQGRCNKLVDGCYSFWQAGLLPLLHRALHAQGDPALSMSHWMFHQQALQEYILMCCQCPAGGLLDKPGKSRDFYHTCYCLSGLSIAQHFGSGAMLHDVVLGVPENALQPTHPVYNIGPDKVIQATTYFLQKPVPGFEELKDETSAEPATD

As for `CCn1c(CN2CCN(C(=O)c3c(C)nn(C)c3C)CC2)nc2ccccc21`, the inhibition result in assay [1], in [9], in assay [10] and in assay [11] was “inactive” in each case. Moreover, the IC50 in [2], in assay [3], in [4] and in assay [5] was greater than 40000 nM each time. In addition, the ΔTm in assay [6] turned out to be 2 °C. Further, the EC50 in assay [7] and in assay [8] was greater than 8000 nM each time.
For the compound `N#Cc1ccc(Cn2cncc2CN2CCN(c3cccc(Cl)c3)C(=O)C2)cc1` [L-778123 FREE BASE], the IC50 was 70 nM in assay [2]; 70 nM in [3]; 50 nM in assay [4]; 50 nM in assay [5]; 70 nM in [12]; 100 nM in assay [13]. Further, the IC50 in assay [14] amounted to 40 nM; in [15], 50 nM. Also, in assay [16], the Activity amounted to 100%. The outcome in assay [7] was Active. The EC50 in assay [8] was 170 nM.
`CC(=O)NCCn1nc(C)c(C(=O)N2CCN(Cc3nc4ccccc4n3CC(C)(C)C)CC2)c1C`: the EC50 in assay [7] is greater than 8000 nM; in [8], 1100 nM.
Regarding `Cc1nn(C)c(C)c1C(=O)N1CCN(Cc2nc3ccccc3n2CC(C)(C)C)CC1`, the IC50 in assay [2] turned out to be 2500 nM; in assay [3], 1300 nM; in [4] it was 2100 nM; in assay [5], 250 nM; in [12], 500 nM; in assay [13], 900 nM. Moreover, the IC50 was 1000 nM in assay [14] and no less than 20000 nM in [15]. Besides, the ΔTm in assay [6] is 4.2 °C. In assay [17], the Tm came out at 50.4 °C. Besides, the Kd came to 19000 nM in assay [18], 19000 nM in assay [19], 475 nM in assay [20] and 340 nM in assay [21]. Further, in [16], the Activity worked out at 100%. Also, the results for the EC50 in assay [7] and in [8] were greater than 8000 nM and 340 nM, respectively.

By IC50 is commonly meant the midpoint of a concentration-inhibition curve. The ΔTm is the shift of the melting midpoint relative to a reference. What is called EC50 is the concentration at which the effect is half-maximal. By Kd is commonly meant a measure of binding affinity in units of concentration.
